{"source": "ChEMBL document CHEMBL4396917", "about": "“Synthesis and biological evaluation of novel benzylidene-succinimide derivatives as noncytotoxic antiangiogenic inhibitors with anticolorectal cancer activity in vivo” (Eur J Med Chem, 2019)", "key": {"NCM460": {"test_system": "NCM460", "assay": "Cytotoxicity against human NCM460 cells assessed as reduction in cell growth after 72 hrs by MTT assay", "assay_type": "cell-based", "details": "NCM460, 72 h"}, "HUVEC [1]": {"test_system": "HUVEC", "assay": "Antimigratory activity in HUVEC assessed as reduction in VEGF-induced cell migration at 2.5 uM measured after 24 hrs by wound healing assay relative to control", "assay_type": "functional", "details": "Homo sapiens", "outline": "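Confluent HUVECs starved 12 h in M200 with 2% FBS, scratched with pipette tip; fresh M200 with 25 ng/mL VEGF plus vehicle, 2.5 μM sunitinib or compound (1, 2.5 μM); wound imaged at 0, 6, 12 and 24 h by inverted microscopy.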"}, "HUVEC [2]": {"test_system": "HUVEC", "assay": "Antiinvasive activity in HUVEC assessed as inhibition of VEGF-induced cell invasion at 5 uM after 6 hrs by crystal violet staining based transwell assay relative to control", "assay_type": "functional", "details": "Homo sapiens", "outline": "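Transwell: 1×10⁴ HUVECs in serum-free M200 in top chamber with vehicle or compound; bottom chamber M200 with 10% FBS; 6 h at 37°C; cells on membrane underside fixed in 4% paraformaldehyde, stained 0.1% crystal violet, imaged and counted.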"}, "HUVEC [3]": {"test_system": "HUVEC", "assay": "Antiangiogenic activity in HUVEC assessed as inhibition of VEGF-induced capillary like tube formation at 2.5 uM preincubated with VEGF for 20 mins followed by compound addition measured after 6 hrs by matrigel based tube formation assay relative to control", "assay_type": "functional", "details": "Homo sapiens", "outline": "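Matrigel (100 μL) set 1 h at 37°C; 2×10⁴ HUVECs in M200 with 10% FBS added per well plus 10 ng/mL VEGF; compound added after 20 min; incubated 6 h at 37°C, then capillary-like structures photographed.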"}, "HUVEC [4]": {"test_system": "HUVEC", "assay": "Induction of apoptosis in VEGF-stimulated HUVEC assessed as early apoptotic cells at 1 uM after 24 hrs by Annexin V-FITC/propidium iodide staining based flow cytometric analysis (reference value: 7%)", "assay_type": "cell-based", "details": "human", "outline": "(§1)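 HUVECs plated at 5×10^5 per well and treated 24 h with 1, 5, 10 or 20 μM. Detached and adherent cells were pooled, washed in ice-cold PBS and resuspended in fresh medium. 1×10^5 cells were stained with annexin-V-FITC in annexin-V buffer for 20 min in the dark, then PI (50 μg/mL) was added. Read-out by flow cytometry.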"}, "HUVEC [5]": {"test_system": "HUVEC", "assay": "Induction of apoptosis in VEGF-stimulated HUVEC assessed as late apoptotic cells at 5 uM after 24 hrs by Annexin V-FITC/propidium iodide staining based flow cytometric analysis (reference value: 11.3%)", "assay_type": "cell-based", "details": "human", "outline": "as §1"}, "HUVEC [6]": {"test_system": "HUVEC", "assay": "Induction of apoptosis in VEGF-stimulated HUVEC assessed as late apoptotic cells at 20 uM after 24 hrs by Annexin V-FITC/propidium iodide staining based flow cytometric analysis (reference value: 11.3%)", "assay_type": "cell-based", "details": "human", "outline": "as §1"}, "HT-29 [7]": {"test_system": "HT-29", "assay": "Induction of apoptosis in human HT-29 cells assessed as early apoptotic cells at 1 uM after 24 hrs by Annexin V-FITC/propidium iodide staining based flow cytometric analysis (reference value: 1.9%)", "assay_type": "cell-based", "details": "ht-29, 24 h"}, "HT-29 [8]": {"test_system": "HT-29", "assay": "Induction of apoptosis in human HT-29 cells assessed as necrotic cells at 1 uM after 24 hrs by Annexin V-FITC/propidium iodide staining based flow cytometric analysis (reference value: 3.9%)", "assay_type": "cell-based", "details": "ht-29, 24 h"}, "HT-29 [9]": {"test_system": "HT-29", "assay": "Induction of apoptosis in human HT-29 cells assessed as late apoptotic cells at 5 uM after 24 hrs by Annexin V-FITC/propidium iodide staining based flow cytometric analysis (reference value: 12.3 to 13.4%)", "assay_type": "cell-based", "details": "ht-29, 24 h"}, "[10]": {"assay": "Induction of apoptosis in human HT-29 cells assessed as viable cells at 20 uM after 24 hrs by Annexin V-FITC/propidium iodide staining based flow cytometric analysis (reference value: 80.8%)", "assay_type": "cell-based", "details": "read-out: Activity"}, "HT-29 [11]": {"test_system": "HT-29", "assay": "Induction of apoptosis in human HT-29 cells assessed as early apoptotic cells at 20 uM after 24 hrs by Annexin V-FITC/propidium iodide staining based flow cytometric analysis (reference value: 1.9%)", "assay_type": "cell-based", "details": "ht-29, 24 h"}, "HT-29 [12]": {"test_system": "HT-29", "assay": "Induction of apoptosis in human HT-29 cells assessed as late apoptotic cells at 5 uM after 72 hrs by Annexin V-FITC/propidium iodide staining based flow cytometric analysis (reference value: 12.3%)", "assay_type": "cell-based", "details": "ht-29, 72 h"}, "HUVEC [13]": {"test_system": "HUVEC", "assay": "Effect on total FAK expression in VEGF-induced HUVEC at 1 to 20 uM pre-incubated for 2 hrs followed by VEGF stimulation and measured after 15 mins by Western blot analysis", "assay_type": "ADME, cell-based", "details": "human, 0.25 h", "outline": "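HUVECs serum-starved overnight, pretreated with compound (methods: 1, 2.5, 5, 10 μM for 2 h; legend: 1, 5, 10, 20 μM for 1.5 h), then VEGF 50 ng/mL (methods: VEGF165, 15 min; legend: 30 min); lysates equalized by Bradford, ~20 μg protein resolved on gradient SDS-PAGE, immunoblotted, ECL detection.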"}, "HUVEC [14]": {"test_system": "HUVEC", "assay": "Inhibition of Akt/mTOR signalling in VEGF-induced HUVEC assessed as reduction in AKT phosphorylation at Ser473 residue at 1 to 20 uM pre-incubated for 1.5 hrs followed by VEGF stimulation and measured after 30 mins by Western blot analysis", "assay_type": "cell-based", "details": "Homo sapiens", "outline": "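HUVECs were starved overnight, pretreated 1.5 h with 1, 5, 10 or 20 μM, then stimulated with VEGF (50 ng/mL) for 30 min. Lysates were equalized by Bradford assay, about 20 μg protein was resolved on gradient SDS-PAGE and immunoblotted with phospho-specific antibodies. Detection by HRP secondary antibodies and ECL.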"}, "HT-29 [15]": {"test_system": "HT-29", "assay": "Inhibition of Akt/mTOR signalling in human HT-29 cells assessed as reduction in STAT3 phosphorylation at Tyr705 residue incubated for 24 hrs by immunoblot analysis", "assay_type": "cell-based", "outline": "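HT29 cells were exposed to the indicated concentrations for 24 h. Cell lysates were then immunoblotted for the phosphorylated proteins.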"}, "HT-29 [16]": {"test_system": "HT-29", "assay": "Downregulation of HIF1-alpha mRNA expression in human HT-29 cells after 24 hrs by RT-qPCR assay", "assay_type": "functional, cell-based", "outline": "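HT29 cells treated with 1, 5, 10 or 20 μM for 24 h; total RNA extracted with TRIzol; SYBR Green qPCR, 40 cycles of 5 s at 95°C and 60 s at 60°C in 20-μL reactions.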"}, "[17]": {"target": "Serine/threonine-protein kinase mTOR (Homo sapiens) (UniProt P42345)", "assay": "Inhibition of mTOR (unknown origin) at 10 uM using myelin basic protein as substrate in presence of [gamma-33P]-ATP by scintillation counting analysis relative to control", "outline": "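Radiometric kinase panel run by a contract lab. Kinase (5–10 mU) in 25 mM Tris pH 7.5, 0.02 mM EGTA, 0.66 mg/mL myelin basic protein, magnesium acetate and [γ-33P]-ATP (about 500 cpm/pmol). Started with Mg-ATP mix, 40 min at room temperature, stopped with 3% phosphoric acid. Spotted on P30 filters, washed in 75 mM phosphoric acid and methanol, scintillation counted. Mean ± SD of three independent experiments.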"}, "HT-29 [18]": {"test_system": "HT-29", "assay": "Antiangiogenic activity in human HT-29 cells assessed as decrease in secreted MMP2 activity at 1 to 20 uM after 24 hrs by gelatin zymography", "assay_type": "functional, cell-based", "outline": "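HT29 cells treated 1, 5, 10 or 20 μM for 24 h; supernatant run non-reducing on 10% SDS-PAGE with 2% gelatin; SDS removed with 2% Triton X-100, gel incubated 48 h at 37°C in Tris pH 7.5/NaCl/CaCl2 buffer, Coomassie stained; clear MMP-2 and MMP-9 bands quantified by densitometry.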"}}, "note": "Calls of active or inactive are those of the source. The rule behind the calls is not given here."}
{"smiles": "COc1ccc(NC(=O)c2cccc(/C=C3\\CC(=O)N(c4ccc(C)cc4)C3=O)c2)cc1", "values": [{"measurement": "IC50", "setting": "NCM460", "result": "> 100", "unit": "µM"}, {"measurement": "inhibition at 2.5 µM", "setting": "HUVEC [1]", "result": 60, "unit": "%"}, {"measurement": "inhibition at 5 µM", "setting": "HUVEC [2]", "result": 40, "unit": "%"}, {"measurement": "inhibition at 2.5 µM", "setting": "HUVEC [3]", "result": 73, "unit": "%"}, {"measurement": "Activity", "setting": "HUVEC [4]", "result": 10.7, "unit": "%"}, {"measurement": "Activity", "setting": "HUVEC [5]", "result": 9.7, "unit": "%"}, {"measurement": "Activity", "setting": "HUVEC [6]", "result": 10.1, "unit": "%"}, {"measurement": "Activity", "setting": "HT-29 [7]", "result": 1.3, "unit": "%"}, {"measurement": "Activity", "setting": "HT-29 [8]", "result": 4.4, "unit": "%"}, {"measurement": "Activity", "setting": "HT-29 [9]", "result": "15.9 to 18.4", "unit": "%"}, {"measurement": "viability at 24 h, 20 µM", "setting": "[10]", "result": 78.9, "unit": "%"}, {"measurement": "Activity", "setting": "HT-29 [11]", "result": 1.7, "unit": "%"}, {"measurement": "Activity", "setting": "HT-29 [12]", "result": 12.5, "unit": "%"}, {"measurement": "Activity", "setting": "HUVEC [13]", "result": "Not Active"}, {"measurement": "inhibition", "setting": "HUVEC [14]", "result": "Active"}, {"measurement": "inhibition", "setting": "HT-29 [15]", "result": "Dose-dependent effect"}, {"measurement": "inhibition", "setting": "HT-29 [16]", "result": "Dose-dependent effect"}, {"measurement": "inhibition", "setting": "[17]", "result": 93.8, "unit": "%"}, {"measurement": "inhibition", "setting": "HT-29 [18]", "result": "Active"}]}
